Usually viability stands for a read-out of living cells in per cent, often relative to untreated cells. As a reminder, the inhibition is the drop in the measured response relative to a control, in per cent.

Results on 18 molecules are retold here after PubChem BioAssay.

Experiment [1] is described as follows: reduced viability of SK-BR-3 breast cancer cells – cell-based, 24 h, human, pilot screen (AID 572;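 active = viability at or below 10% of carrier control in both of two separate runs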;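 also: compound exposure lasted between 18 and 24 h rather than exactly 24 h; 100% = carrier-treated control wells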). The note with it: SK-BR-3 viability, CellTiter-Glo luminescence, at 10 µM, stronger effect = lower value. On the technique in general: Cellular ATP, detected with luciferase, serves as a proxy for viable cell number.
A short description of experiment [2]: HUVEC growth inhibition – cell-based, human, primary screen (AID 575;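 active = viability at or below 30% in both replicate assays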;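 also: 100% = median of untreated cell wells with 0.1% DMSO on each plate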). The note with it: HUVEC proliferation, CellTiter-Glo luminescence, 72 h; at 10 µM; stronger effect = lower value. The gist of the method: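 Material: primary human umbilical vein endothelial cells / Schedule: 72 h exposure, 37 °C, 5% CO2, 30 min RT equilibration / Signal: ATP-based CellTiter-Glo luminescent read / Read-out basis: percent of median DMSO-control luminescence / Control set: 32 DMSO-only cell-control wells (high), 32 MePR drug-control wells (low) per plate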

Experiment [3] in a line: H69AR cell proliferation blockers – human, duplicate replicates, primary screen (AID 580;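 active = viability at or under a set limit in both replicates, limit being median viability minus 3 SD, cut at about 48% in these data, passing the limit was not always enough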;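 also: 100% = mean luminescence of untreated wells and 0% = no signal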). Particulars: H69AR lung tumor cells viability, ATP luminescence, 72 h; at 10 µM; stronger effect = lower value.
The nature of experiment [4]: MRP1 drug-resistance reversers in H69AR cells – cell-based, doxorubicin co-treatment, pilot screen (AID 601). The note with it: CellTiter-Glo, 72 h, at 10 µM; for differential viability (reversal): stronger effect = higher value.
Experiment [5] is described as follows: yeast transport mutant growth inhibition pilot in 384-well plates, post-Golgi transport modulator project (AID 636; in the data active = inhibition above about 31%). Particulars: absorbance 615 nm, about 18 h, stronger effect = higher value.
A short description of experiment [6]: growth suppression of yeast trafficking mutant, preliminary HTS, modulators of trafficking downstream of Golgi apparatus project, 1536-format plate, OD 615 nm (AID 637; in the data active = inhibition above about 30%). Particulars: yeast transport mutant growth, absorbance 615 nm, 18 h; stronger effect = higher value.
[7] abbreviates: H69AR cells + 2 uM doxorubicin, measured here: viability with 2 uM doxorubicin, stronger effect = lower value.
[8] abbreviates: H69AR cells, compound alone cytotoxicity.

Active and inactive are the calls of the source.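 The calls were made as follows, unless noted: active = viability loss from added drug above about 55%, and viability with drug at most 40%, in both replicates (limit read from the data, passing the limit was not always enough); inconclusive = both conditions met in only one replicate; inactive = neither replicate meets both conditions.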

As for `O=C(COC(=O)c1cnccn1)Nc1ccc2c(c1)OCO2`, the viability in experiment [1] is 130% (inactive); in experiment [2], 82% (inactive); in experiment [3] it was 91.6% (inactive); in experiment [4] (setting [7]), 88.7%; in experiment [4] (setting [8]), 91.6%. The differential viability (reversal) in experiment [4] (H69AR cells + 2 uM doxorubicin) was 2.88% (inactive). The values for the inhibition in experiment [5] and in experiment [6] were 0.65% (inactive) and 2.46% (inactive), respectively.
In the case of `CC(OC(=O)c1ccco1)C(=O)NCc1cccs1` (centres undefined), the viability is 119% (inactive) in experiment [1]; 90.3% (inactive) in experiment [2]; 97.4% (inactive) in experiment [3]; 103% in experiment [4] (setting [7]); 97.4% in experiment [4] (setting [8]). Further, in experiment [4] (H69AR cells + 2 uM doxorubicin), the differential viability (reversal) was -5.53% (inactive). Moreover, the inhibition is -4.25% (inactive) in experiment [5] and -4.55% (inactive) in experiment [6].
Take `Cc1cccc(N2CCN(C(=O)C3CCCN(S(=O)(=O)c4cnc[nH]4)C3)CC2C)c1` (centres undefined): the viability is 90% (inactive) in experiment [1]; 90.2% (inactive) in experiment [2]; 95.6% (inactive) in experiment [3]; 88.7% in experiment [4] (setting [7]); 95.6% in experiment [4] (setting [8]). The differential viability (reversal) in experiment [4] (H69AR cells + 2 uM doxorubicin) is 6.94% (inactive). Also, the inhibition was -0.26% (inactive) in experiment [5] and -0.98% (inactive) in experiment [6].
As to `Clc1ccc2c(c1)C(N1CCNCC1)=Nc1ccccc1O2`, the viability in experiment [1] was 73% (inactive); in experiment [2], 46% (inactive); in experiment [3] it was 84.4% (inactive); in experiment [4] (setting [7]), 73%; in experiment [4] (setting [8]) it was 84.4%. Further, the differential viability (reversal) in experiment [4] (H69AR cells + 2 uM doxorubicin) was 11.4% (inactive). The inhibition in experiment [5] was -1.3% (inactive); in experiment [6] it was -3.83% (inactive).
`Cc1nnc(SCc2ccccc2F)n1NCc1cccs1`: the viability was 100% (inactive) in experiment [1]; 93.6% (inactive) in experiment [2]; 89% (inactive) in experiment [3]; 89.7% in experiment [4] (setting [7]); 89% in experiment [4] (setting [8]). Besides, the differential viability (reversal) in experiment [4] (H69AR cells + 2 uM doxorubicin) was -0.635% (inactive). For the same molecule, the inhibition in experiment [5] is -6.85% (inactive); in experiment [6] it was 5% (inactive).
For the molecule `Cc1cc(C(=O)Nc2ccc(S(=O)(=O)Nc3onc(C)c3C)cc2)cs1`, the viability in experiment [1] was 101% (inactive); in experiment [2] it was 101% (inactive); in experiment [3] it was 99.4% (inactive); in experiment [4] (setting [7]) it was 96.4%; in experiment [4] (setting [8]) it was 99.4%. In experiment [4] (H69AR cells + 2 uM doxorubicin), the differential viability (reversal) is 2.97% (inactive). In addition, the results for the inhibition in experiment [5] and in experiment [6] were -3.38% (inactive) and 0% (inactive), respectively.
Regarding `CCCOc1cccc(C(=O)Nc2cc(NC(=O)c3ccco3)ccc2OC)c1`, the viability in experiment [1] was 88% (inactive); in experiment [2], 85.1% (inactive); in experiment [3], 85% (inactive); in experiment [4] (setting [7]), 91.1%; in experiment [4] (setting [8]), 85%. In addition, the differential viability (reversal) in experiment [4] (H69AR cells + 2 uM doxorubicin) was -6.07% (inactive). Further, the inhibition was -3.78% (inactive) in experiment [5] and -2.55% (inactive) in experiment [6].
Regarding `C[C@]12C=CC(=O)C=C1CC[C@@H]1[C@@H]2[C@@H](O)C[C@@]2(C)[C@H]1CC[C@]2(O)C(=O)COC(=O)CCC(=O)O`, the viability was 112% (inactive) in experiment [1]; 80.3% (inactive) in experiment [2]; 84.4% (inactive) in experiment [3]; 81.4% in experiment [4] (setting [7]); 84.4% in experiment [4] (setting [8]). Also, in experiment [4] (H69AR cells + 2 uM doxorubicin), the differential viability (reversal) was 2.96% (inactive). Besides, the inhibition in experiment [5] is 1.95% (inactive); in experiment [6], 1.33% (inactive).
On to `CC1(C)CC(=O)C2=C(C1)NC(=O)CC2C(=O)NCc1ccc(F)cc1` (centres undefined), for which the viability in experiment [1] was 106% (inactive); in experiment [2], 110% (inactive); in experiment [3] it was 111% (inactive); in experiment [4] (setting [7]), 95.5%; in experiment [4] (setting [8]), 111%. For the same molecule, the differential viability (reversal) in experiment [4] (H69AR cells + 2 uM doxorubicin) was 15.3% (inactive). Also, the inhibition is -4.05% (inactive) in experiment [5] and 1.64% (inactive) in experiment [6].
`O=C(Nc1cccc(NC(=O)c2ccco2)c1)c1ccc2c(c1)OCO2`: the viability in experiment [1] was 106% (inactive); in experiment [2], 61% (inactive); in experiment [3], 82.4% (inactive); in experiment [4] (setting [7]), 86.8%; in experiment [4] (setting [8]) it was 82.4%. The differential viability (reversal) in experiment [4] (H69AR cells + 2 uM doxorubicin) was -4.39% (inactive). In addition, the inhibition is -1.18% (inactive) in experiment [5] and 21.2% (inactive) in experiment [6].
Turning to `CC(C)Sc1nc(N2CCCC2)c2c(c1C#N)CC(C)(C)OC2`, the viability in experiment [1] is 90% (inactive); in experiment [2] it was 71.2% (inactive); in experiment [3], 80.2% (inactive); in experiment [4] (setting [7]), 37.5%; in experiment [4] (setting [8]), 80.2%. For the same molecule, the differential viability (reversal) in experiment [4] (H69AR cells + 2 uM doxorubicin) is 42.7% (inactive). In addition, the results for the inhibition in experiment [5] and in experiment [6] were -2.88% (inactive) and -4.84% (inactive), respectively.
For `CSc1nnc(-c2ccccc2)n1C`, the viability in experiment [1] is 121% (inactive); in experiment [2], 102% (inactive); in experiment [3] it was 102% (inactive); in experiment [4] (setting [7]) it was 95.5%; in experiment [4] (setting [8]), 102%. Moreover, in experiment [4] (H69AR cells + 2 uM doxorubicin), the differential viability (reversal) was 6.17% (inactive). The inhibition was -8.36% (inactive) in experiment [5] and -0.55% (inactive) in experiment [6].
Consider `CC(C)[N+]1(C)[C@@H]2CC[C@H]1CC(OC(=O)C(CO)c1ccccc1)C2` (some centres undefined), for which the viability was 113% (inactive) in experiment [1]; 96% (inactive) in experiment [2]; 100% (inactive) in experiment [3]; 90.9% in experiment [4] (setting [7]); 100% in experiment [4] (setting [8]). For the same molecule, in experiment [4] (H69AR cells + 2 uM doxorubicin), the differential viability (reversal) was 9.31% (inactive). In addition, the inhibition is -6.36% (inactive) in experiment [5] and -2.83% (inactive) in experiment [6].
On to `COC(=O)c1cc(Br)c(=O)n(CCc2ccc(F)cc2)c1`, for which the viability in experiment [1] was 78% (inactive); in experiment [2] it was 118% (inactive); in experiment [3], 100% (inactive); in experiment [4] (setting [7]) it was 92%; in experiment [4] (setting [8]) it was 100%. In addition, in experiment [4] (H69AR cells + 2 uM doxorubicin), the differential viability (reversal) was 8.46% (inactive). Further, the inhibition was -5.27% (inactive) in experiment [5] and 3.09% (inactive) in experiment [6].
Take `Cc1ccc2c(c1)C(O)(CC(=O)c1ccc3c(c1)OCO3)C(=O)N2` (centres undefined): the viability in experiment [1] was 78% (inactive); in experiment [2], 92.3% (inactive); in experiment [3] it was 94.3% (inactive); in experiment [4] (setting [7]), 86.2%; in experiment [4] (setting [8]) it was 94.3%. The differential viability (reversal) in experiment [4] (H69AR cells + 2 uM doxorubicin) is 8.13% (inactive). Also, the inhibition is -4.11% (inactive) in experiment [5] and -7.58% (inactive) in experiment [6].
For the molecule `CCN(CC(=O)Nc1ccc2c(c1)CCC2)Cc1nc2ccccc2c(=O)[nH]1`, the viability in experiment [1] is 77% (inactive); in experiment [2], 81.8% (inactive); in experiment [3], 71.5% (inactive); in experiment [4] (setting [7]), 85.2%; in experiment [4] (setting [8]) it was 71.5%. Also, the differential viability (reversal) in experiment [4] (H69AR cells + 2 uM doxorubicin) was -13.7% (inactive). The inhibition in experiment [5] was -2.6% (inactive); in experiment [6] it was 4.73% (inactive).
In the case of `O=C(OCC(=O)c1ccccc1Br)c1ccccn1`, the viability in experiment [1] is 142% (inactive); in experiment [2], 89.8% (inactive); in experiment [3], 86.8% (inactive); in experiment [4] (setting [7]), 81.7%; in experiment [4] (setting [8]), 86.8%. For the same molecule, in experiment [4] (H69AR cells + 2 uM doxorubicin), the differential viability (reversal) was 5.17% (inactive). Besides, the inhibition in experiment [5] was -3.77% (inactive); in experiment [6], -1.64% (inactive).
For `Cc1cc(Oc2ccc(Cl)cc2)nc(-c2ccccc2O)n1`, the viability was 98% (inactive) in experiment [1]; 84.7% (inactive) in experiment [2]; 93.9% (inactive) in experiment [3]; 90.7% in experiment [4] (setting [7]); 93.9% in experiment [4] (setting [8]). Moreover, the differential viability (reversal) in experiment [4] (H69AR cells + 2 uM doxorubicin) is 3.2% (inactive). Further, the inhibition in experiment [5] was 2.73% (inactive); in experiment [6], -7.38% (inactive).
